Molecules are shown by their SMILES. A value given as a limit tells only on which side of the number the result lay.

The values below come from ChEMBL document CHEMBL1141231, “Discovery and development of a new class of potent, selective, orally active oxytocin receptor antagonists” (J Med Chem, 2005).

Data set [1] has as its target T1, Oxytocin receptor (Homo sapiens, UniProt P30559).
T1 sequence (P30559 whole entry): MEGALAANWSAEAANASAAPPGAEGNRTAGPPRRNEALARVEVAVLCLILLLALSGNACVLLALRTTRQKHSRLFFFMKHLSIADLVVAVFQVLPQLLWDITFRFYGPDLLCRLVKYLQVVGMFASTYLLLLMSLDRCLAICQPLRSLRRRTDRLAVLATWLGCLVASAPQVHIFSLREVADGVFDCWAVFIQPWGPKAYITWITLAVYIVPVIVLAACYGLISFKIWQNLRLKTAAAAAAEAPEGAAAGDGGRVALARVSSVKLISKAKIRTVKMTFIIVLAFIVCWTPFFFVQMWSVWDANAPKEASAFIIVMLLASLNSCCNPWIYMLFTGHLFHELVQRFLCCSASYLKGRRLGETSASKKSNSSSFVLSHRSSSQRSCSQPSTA
In words: Inhibitory activity against human Oxytocin induced intracellular Calcium mobilization in human Oxytocin receptor transfected HEK293-EBNA cells. It is filed as functional, cell-based. A general note: A change in cytosolic calcium serves as a functional read-out for many receptors and channels.

Data set [2] addresses Vasopressin V1a receptor (Homo sapiens, UniProt P37288). Briefly: Displacement of [125I]LVA antagonist from human vasopressin 1a receptor expressed in HEK293-EBNA cells. It is filed as cell-based. For orientation: In a radioligand displacement assay an active substance lowers the binding of a labelled ligand.
The test system of data set [3] is Liver microsomes. In words: Stability of compound in presence of human liver microsomes. Format: ADME, Microsome. In outline:
(§1)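 Liver microsomes (human or rat) at final […] in 0.1 M phosphate pH 7.4 with compound at final 40 µM (1% DMSO), preincubated at 37 °C; reaction started with 1 mM NADPH; stopped with cold acetonitrile at 0, 20 and 60 min.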
For orientation: Liver microsomes are a subcellular fraction often used to study metabolism.

The target of data set [4] is Cytochrome P450 2C19 (Homo sapiens, UniProt P33261). In words: Inhibitory activity against cytochrome P450 2C19 isoform. Format: ADME. In outline: (§2)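 Baculovirus/insect-cell-expressed CYP isoforms are incubated with a specific fluorogenic substrate and several compound concentrations in 1% DMSO. Fluorescence of the product after a defined reaction time gives % inhibition at each concentration and the IC50.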

Data set [5] is filed under the species Homo sapiens. Briefly: Selectivity for human vasopressin V1a receptor over human oxytocin receptor.
The target in data set [6] is T1, Oxytocin receptor. Briefly: biochemical. Format: cell-based, HEK293-EBNA.
Data set [7] deals with Cytochrome P450 2C9 (Homo sapiens, UniProt P11712). Briefly: Inhibitory activity against cytochrome P450 2C9 isoform.
The nature of data set [8]: Solubility in aqueous medium. It is filed as physicochemical. Particulars: aqueous medium; read-out: Solubility.
Data set [9] is described as follows: Stability of compound in presence of rat liver microsomes. It is filed as ADME. In outline:
as §1

The nature of data set [10]: Solubility in saline. It is filed as physicochemical.
Data set [11] concerns the target T2, Oxytocin receptor (Rattus norvegicus) (UniProt P70536).
T2 sequence (whole entry): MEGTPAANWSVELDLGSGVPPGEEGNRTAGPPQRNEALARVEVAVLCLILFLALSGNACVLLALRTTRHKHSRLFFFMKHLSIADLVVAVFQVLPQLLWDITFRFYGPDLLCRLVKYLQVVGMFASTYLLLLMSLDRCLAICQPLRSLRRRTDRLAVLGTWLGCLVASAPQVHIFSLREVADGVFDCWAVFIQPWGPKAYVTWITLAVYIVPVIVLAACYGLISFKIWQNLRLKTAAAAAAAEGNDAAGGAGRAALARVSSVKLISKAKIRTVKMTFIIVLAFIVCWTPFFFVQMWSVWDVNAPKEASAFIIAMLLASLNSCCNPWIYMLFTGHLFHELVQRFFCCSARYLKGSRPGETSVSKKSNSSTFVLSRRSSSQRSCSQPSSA
Briefly: Inhibition of oxytocin-induced uterine contractions in nonpregnant rats administered at 10 mg/kg, iv. It is filed as functional, organism-based. Also noted: dose 10 mg/kg. In outline:
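Anaesthetized nonpregnant rats; compound given as a solution by iv infusion in NP3S, PEG/saline or saline. Uterine intraluminal pressure AUC is read relative to the third OT injection. Inhibition is taken versus vehicle values at 5 min after OT administration.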

The test system of data set [12] is Rattus norvegicus. In words: Inhibition of spontaneous uterine contraction in late-term pregnant rats at 30 mg/kg, po.
The nature of data set [13]: Inhibitory activity against cytochrome P450. It is filed as ADME. In outline: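 Baculovirus/insect-cell expressed CYP isoforms incubated with compound at several concentrations in 1% DMSO plus isoform-specific fluorogenic substrate; fluorescence after a fixed reaction time used to compute % inhibition and IC50.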
The target of data set [14] is T3, Oxytocin receptor (Rattus norvegicus, UniProt P70536).
T3 sequence (P70536 whole entry): T2 sequence (whole entry)
Briefly: Displacement of [125I]OVTA antagonist from rat oxytocin receptor expressed in HEK293-EBNA cells. Format: cell-based.

The target of data set [15] is T2, Oxytocin receptor (Rattus norvegicus). In words: In vivo efficacy against oxytocin-induced uterine contractions in nonpregnant rats administered iv. Format: functional, organism-based. In outline:
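Anaesthetized nonpregnant rats; compound given as a solution by iv infusion in NP3S, PEG/saline or saline. Contractions read as AUC of intraluminal uterine pressure over 35 min, relative to the third OT injection, and expressed as % inhibition versus a vehicle group. ED50 is taken from a dose-response curve of peak inhibition values.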

Data set [16] shares this target. Briefly: Inhibition of oxytocin-induced uterine contractions in nonpregnant rats administered at 30 mg/kg, po. Format: functional, organism-based. Also noted: dose 30 mg/kg. In outline:
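Anaesthetized nonpregnant rats dosed orally by esophagus cannulation with a solution in NP3S, PEG/saline or saline. Uterine intraluminal pressure AUC is read versus vehicle. The value is the maximum inhibition within a 3 h interval after OT administration.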

The target of data set [17] is Cytochrome P450 3A4 (Homo sapiens, UniProt P08684). Briefly: Inhibitory activity against cytochrome P450 3A4 isoform. It is filed as ADME. In outline:
as §2

A short description of data set [18]: Oral bioavailability in rat. It is filed as ADME, organism-based. To be noted: in vivo.
Data set [19] has as its target Vasopressin V2 receptor (Homo sapiens, UniProt P30518). In words: Displacement of [125I]LVA antagonist from human vasopressin 2 receptor expressed in HEK293-EBNA cells. Format: cell-based.
A short description of data set [20]: Dissociation constant of the compound. It is filed as physicochemical.

Sequence of Vasopressin V1a receptor (P37288 whole entry): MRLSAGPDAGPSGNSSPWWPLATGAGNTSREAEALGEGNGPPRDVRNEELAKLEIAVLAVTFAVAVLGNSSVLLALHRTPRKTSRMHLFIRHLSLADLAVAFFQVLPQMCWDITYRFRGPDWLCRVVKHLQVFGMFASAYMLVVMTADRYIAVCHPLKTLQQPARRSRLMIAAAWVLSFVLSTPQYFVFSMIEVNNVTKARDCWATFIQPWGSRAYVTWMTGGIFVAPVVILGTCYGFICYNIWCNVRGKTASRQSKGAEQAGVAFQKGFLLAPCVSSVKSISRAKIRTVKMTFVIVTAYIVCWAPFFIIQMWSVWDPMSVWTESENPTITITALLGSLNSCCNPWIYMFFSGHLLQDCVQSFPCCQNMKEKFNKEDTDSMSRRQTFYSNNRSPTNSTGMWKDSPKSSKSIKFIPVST
Sequence of Cytochrome P450 2C9 (P11712 whole entry, canonical isoform): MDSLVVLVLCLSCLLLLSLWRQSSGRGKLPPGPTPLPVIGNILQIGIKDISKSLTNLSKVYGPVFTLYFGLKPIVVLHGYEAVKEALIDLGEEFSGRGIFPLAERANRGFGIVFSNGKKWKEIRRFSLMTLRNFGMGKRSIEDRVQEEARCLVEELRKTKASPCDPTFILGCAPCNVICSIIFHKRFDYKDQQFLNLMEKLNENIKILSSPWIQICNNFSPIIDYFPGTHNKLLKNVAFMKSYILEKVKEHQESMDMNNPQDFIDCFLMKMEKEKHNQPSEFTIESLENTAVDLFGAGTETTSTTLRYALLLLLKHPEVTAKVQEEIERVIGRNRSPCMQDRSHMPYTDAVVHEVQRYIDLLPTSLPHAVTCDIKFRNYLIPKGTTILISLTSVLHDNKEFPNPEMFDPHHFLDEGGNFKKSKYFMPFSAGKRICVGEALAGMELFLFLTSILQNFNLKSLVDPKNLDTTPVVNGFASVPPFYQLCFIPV
Sequence of Vasopressin V2 receptor (P30518 whole entry): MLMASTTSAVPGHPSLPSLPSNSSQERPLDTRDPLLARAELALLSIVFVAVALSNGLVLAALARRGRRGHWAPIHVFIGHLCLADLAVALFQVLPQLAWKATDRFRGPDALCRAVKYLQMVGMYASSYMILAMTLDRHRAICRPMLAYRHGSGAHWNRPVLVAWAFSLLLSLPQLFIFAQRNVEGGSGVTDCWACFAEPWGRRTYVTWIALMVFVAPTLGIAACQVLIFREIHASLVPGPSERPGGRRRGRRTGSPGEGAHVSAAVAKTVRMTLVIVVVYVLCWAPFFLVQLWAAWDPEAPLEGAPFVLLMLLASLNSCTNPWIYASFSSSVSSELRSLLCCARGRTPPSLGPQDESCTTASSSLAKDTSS
Sequence of Cytochrome P450 3A4 (P08684 whole entry, canonical isoform): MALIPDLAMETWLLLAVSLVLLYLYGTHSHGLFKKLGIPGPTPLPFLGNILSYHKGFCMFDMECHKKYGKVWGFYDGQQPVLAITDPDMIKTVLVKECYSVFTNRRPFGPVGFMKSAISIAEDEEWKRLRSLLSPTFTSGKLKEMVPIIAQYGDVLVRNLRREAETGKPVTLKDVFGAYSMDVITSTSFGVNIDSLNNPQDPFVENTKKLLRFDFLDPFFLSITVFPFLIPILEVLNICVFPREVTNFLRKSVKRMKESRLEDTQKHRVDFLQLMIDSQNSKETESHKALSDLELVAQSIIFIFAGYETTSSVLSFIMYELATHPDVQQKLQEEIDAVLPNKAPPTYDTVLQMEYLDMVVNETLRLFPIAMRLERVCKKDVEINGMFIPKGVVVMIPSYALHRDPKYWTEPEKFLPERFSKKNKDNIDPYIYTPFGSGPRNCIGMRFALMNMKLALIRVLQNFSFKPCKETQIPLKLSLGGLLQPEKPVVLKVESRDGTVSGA
Sequence of Cytochrome P450 2C19 (P33261 whole entry, canonical isoform): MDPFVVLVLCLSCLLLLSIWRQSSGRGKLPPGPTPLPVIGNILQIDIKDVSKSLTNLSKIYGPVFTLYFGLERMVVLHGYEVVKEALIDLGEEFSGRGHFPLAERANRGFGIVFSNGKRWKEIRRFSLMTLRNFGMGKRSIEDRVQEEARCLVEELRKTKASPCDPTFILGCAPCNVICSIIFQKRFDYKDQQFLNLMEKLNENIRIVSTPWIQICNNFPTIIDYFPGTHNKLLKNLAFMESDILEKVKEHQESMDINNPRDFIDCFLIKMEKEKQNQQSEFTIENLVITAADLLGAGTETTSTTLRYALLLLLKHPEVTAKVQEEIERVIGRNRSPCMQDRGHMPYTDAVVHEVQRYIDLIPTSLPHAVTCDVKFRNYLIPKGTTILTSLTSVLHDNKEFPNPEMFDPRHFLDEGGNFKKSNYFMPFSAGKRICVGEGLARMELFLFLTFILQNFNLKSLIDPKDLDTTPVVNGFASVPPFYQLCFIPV

With `O=C(CN(c1ccc(Cl)cc1)S(=O)(=O)c1ccc(CCCO)cc1)N/N=C1\C(=O)Nc2ccccc21`, the concentration for half-maximal inhibition (IC50) in data set [1] was determined as 32 nM; in data set [4], 50 nM; in [7], 345 nM. The figures for the inhibition constant Ki in [2] and in data set [6] were 615 nM and 4.1 nM, respectively. In addition, in data set [3], the MET was found to be 34%. The Ratio Ki in [5] was determined as 150. Moreover, the solubility in data set [8] and in [10] was below 1 µg/mL each time. For the same compound, the metabolised in data set [9] was found to be 31%.

Take `CN(C)CCCNC(=O)CCc1ccc(S(=O)(=O)N(CC(=O)N/N=C2\C(=O)Nc3ccccc32)c2ccc(Cl)cc2)cc1`: the Ki in data set [2] turned out to be 42 nM; in data set [6], 0.65 nM; in data set [14], 0.67 nM. The inhibition in [11] is 72%; in [16] it was 35%. For the same compound, the MET in [3] was 18%. The inhibition in vivo at 30 mg/kg in data set [12] was 29.3%. The Ratio Ki in data set [5] stood at 65. This compound displayed a half-inhibitory concentration (IC50) in data set [13] above 1000 nM. Moreover, the metabolised in data set [9] came out at 0%. The compound also showed an ED50 in [15] of 1.4 mg/kg.

In the case of `O=C(CN(c1ccc(Cl)cc1)S(=O)(=O)c1ccc(NCCN2CCOCC2)cc1)N/N=C1\C(=O)Nc2ccccc21`, the IC50 in data set [17] was 310 nM. In addition, the inhibition constant Ki was found to be 582 nM in data set [2], 7 nM in data set [6] and 25 nM in [14]. In data set [3], the MET is recorded as 73%. Moreover, the Ratio Ki in data set [5] was determined as 84. Moreover, the metabolised in data set [9] came to 40%.

In the case of `CCOc1ccc(S(=O)(=O)N(CC(=O)NN=C2C(=O)Nc3ccccc32)c2ccc(C)cc2)cc1`, the half-inhibitory concentration (IC50) in data set [1] turned out to be 30 nM. For the same compound, the inhibition constant Ki stood at 1410 nM in data set [2], 14 nM in data set [6], 25 nM in data set [14] and 2500 nM in data set [19]. In addition, the bioavailability in data set [18] came to 6%. The solubility in [8] and in data set [10] was below 1 µg/mL each time.

Regarding `CCOc1ccc(S(=O)(=O)N(CC(=O)N/N=C2\C(=O)Nc3ccncc32)c2ccc(Cl)cc2)cc1`, the values for the Ki in data set [2] and in data set [6] were 3610 nM and 64 nM, respectively. Moreover, the pKa in data set [20] is 4.4. For the same compound, in data set [5], the Ratio Ki came to 56.

In the case of `COCCOCCOc1ccc(S(=O)(=O)N(CC(=O)N/N=C2\C(=O)Nc3ccccc32)c2ccc(Cl)cc2)cc1`, the half-inhibitory concentration (IC50) stood at 7 nM in [1] and 330 nM in [7]. The results for the Ki in data set [2], in [6] and in data set [14] were 511 nM, 3 nM and 12 nM, respectively. The compound also had an inhibition in [11] of 23.3%. Moreover, the MET in data set [3] came to 79%. In data set [5], the Ratio Ki came out at 176. Moreover, the solubility in [8] and in data set [10] was below 1 µg/mL each time. The metabolised in data set [9] came to 89%.

What is called IC50 is the concentration needed to halve the response being measured. What is called Ki is the dissociation constant of the complex between target and ligand, obtained from inhibition or displacement. A lower Ki goes with higher affinity. As a reminder, the solubility is the dissolved amount per volume that the medium holds. As usually defined, the inhibition is the drop in the measured response relative to a control, in per cent. What is called inhibition in vivo is how much of the control response was suppressed. For orientation: ED50 means the dose at which the effect has come halfway, by size or by number of responders. A higher ED50 goes with weaker potency. Usually bioavailability stands for the share of a dose that reaches the circulation, judged against a reference dose that is usually intravenous. Lower therefore signals poor availability. One may read the pKa as the pH at which an ionisable group is half protonated.
